From article PMC10107792 (Chemistry (Weinheim an Der Bergstrasse, Germany), 2022)
“And” between values parts separate entries of the source, which are not always exact repeats. Equal entries are not always repeated.

How the values were obtained:
MraY from S. aureus = target: T1, MraY from S. aureus (Staphylococcus aureus, UniProt Q2FZ93); type: biochemical
T1 sequence (Q2FZ93 1-321): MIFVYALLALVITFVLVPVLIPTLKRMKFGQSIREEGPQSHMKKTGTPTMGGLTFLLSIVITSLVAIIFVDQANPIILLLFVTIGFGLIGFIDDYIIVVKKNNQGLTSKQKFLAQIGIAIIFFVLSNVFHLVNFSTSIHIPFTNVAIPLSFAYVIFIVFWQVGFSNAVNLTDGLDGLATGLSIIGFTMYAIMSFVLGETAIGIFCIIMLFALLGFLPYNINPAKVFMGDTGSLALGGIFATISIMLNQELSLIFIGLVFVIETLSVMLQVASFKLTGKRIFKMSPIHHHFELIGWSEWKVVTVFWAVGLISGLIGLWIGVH
Outline: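 S. aureus MraY crude membranes (final total protein ~1 mg/mL) with 50 μM undecaprenyl phosphate and 7.5 μM dansylated Park's nucleotide in 100 mM Tris-HCl pH 7.5, 200 mM KCl, 10 mM MgCl2, 0.1% Triton X-100. Fluorescence followed over time (ex 355/em 520 nm). Rate from 0–2 min linear regression; sigmoidal fit against log concentration gives IC50 ± SD. Variant: membranes pretreated with 1 mM diamide, 0 °C, 20 min (final 50 μM).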

E. coli ΔtolC = assay: Growth inhibition of E. coli ΔtolC; type: cell-based; settings: conjugate vs. non-conjugated 9, E. coli ΔtolC
E. coli DH5α = type: cell-based; settings: growth inhibition, efflux-competent strain, OD 600 nm
P. aeruginosa PAO1 = type: cell-based; settings: growth inhibition, OD 600 nm
MraY = settings: read-out: MraY inhibition IC50; in vitro; ref 15c; cited from earlier work
S. aureus = settings: ref 15c; cited from earlier work

Structure (SMILES)	IC50 (MraY from S. aureus)	fold increase of antibacterial activity relative to 9 (E. coli ΔtolC)	IC50 (E. coli DH5α) (E. coli DH5α) [µg/mL]	IC50 (P. aeruginosa PAO1) (P. aeruginosa PAO1) [µg/mL]	IC50 (MraY) [nM]	antibacterial activity against S. aureus (S. aureus)
CC(=O)Oc1cccc(C(=O)N[C@H]2COC(=O)[C@@H](NC(=O)c3cccc(OC(C)=O)c3OC(C)=O)[C@H](CCCNC(=O)CCSSCCCCCCCCCCC(=O)NC[C@H](NC(=O)[C@H](CCCCN)NC(=O)N[C@H](C(=O)O)C(C)C)C(=O)NCCCN[C@@H](C[C@H]3O[C@@H](n4ccc(=O)[nH]c4=O)[C@H](O)[C@@H]3O)C(=O)O)OC(=O)[C@@H](NC(=O)c3cccc(OC(C)=O)c3OC(C)=O)COC2=O)c1OC(C)=O [(AcO)EntKL‐SS‐9]	123 nM and 89 nM	ca. 11 fold	>100	>100		
CO[C@H]1[C@H](O[C@H]([C@H]2O[C@@H](n3ccc(=O)[nH]c3=O)[C@H](O)[C@@H]2O)[C@H](NCCCNC(=O)[C@@H](NC(=O)[C@@H](NC(=O)N[C@H](C(=O)O)C(C)C)[C@@H]2CCNC(=N)N2)[C@@H](OC(=O)CCCCCCCCCCCCC(C)C)C(C)C)C(=O)O)O[C@H](CN)[C@H]1O [Compound 5, muraymycin B8]					0.004 ± 0.0007	promising antibacterial activity
